Results published in ChEMBL document CHEMBL1687886, “N-cyclic bay-substituted perylene G-quadruplex ligands have selective antiproliferative effects on cancer cells and induce telomere damage” (J Med Chem, 2011).
Active and inactive are the calls of the source. No cut-off for these calls is given here.

Experiments:
BJ [1] = assay: Delocalization of POT1 protein from […] in human BJ cells expressing SV40 early protein EHLT after 72 hrs by chromatin immunoprecipitation assay; type: functional, cell-based
Method in brief: (§1)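 BJ-EHLT cells treated 24 or 72 h. Formaldehyde-crosslinked chromatin immunoprecipitated with anti-TRF1, anti-TRF2 or anti-POT1; β-actin antibody as negative control. Precipitates blotted and probed for telomeric repeats (ALU probe as nonspecific). Densitometry gives percentage of precipitated DNA relative to input (10% and 1%). Four independent experiments, SD.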

BJ [2] = assay: Cell cycle arrest in human BJ cells expressing TERT assessed as accumulation at G0/G1 stage at 0.5 uM after 72 hrs by propidium iodide staining based flow cytometry (reference value: 83%); type: ADME
BJ [3] = assay: Induction of telomere dysfunction induced foci n human BJ cells expressing SV40 early protein EHLT assessed as increase in gamma H2AX/TRF1 co-localization by Deconvolution microscopy; type: functional, cell-based
Method in brief: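 BJ-EHLT cells stained for TRF1 together with γ-H2AX or 53BP1 and imaged by deconvolution microscopy. Cells with four or more γ-H2AX/TRF1 foci scored as TIF positive; percentage of TIF-positive cells and mean TIFs per nucleus recorded. Mean of three experiments, SD.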

BJ [4] = assay: Cell cycle arrest in human BJ cells expressing TERT assessed as accumulation at G2/M stage at 0.5 uM after 96 hrs by propidium iodide staining based flow cytometry (reference value: 4%); type: ADME
BJ [5] = assay: Cell cycle arrest in human BJ cells expressing TERT assessed as accumulation at S stage at 0.5 uM after 96 hrs by propidium iodide staining based flow cytometry (reference value: 9%); type: ADME
BJ [6] = assay: Induction of DNA damage response in human BJ cells expressing SV40 early region EHLT assessed as phosphorylation of gamma H2AX at 0.25 uM after 24 hrs by immunofluorescence method; type: functional, cell-based
Method in brief: (§2)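 BJ-EHLT and BJ-hTERT fibroblasts exposed to a range of concentrations for 24 h. Fixed in 2% formaldehyde, permeabilized in 0.25% Triton X-100, immunostained for γ-H2AX and 53BP1. Percentage of positive cells scored. Three independent experiments, SD.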

PC-3 = assay: Antiproliferative activity against human PC3 after 2 to 8 days by trypan blue assay; type: functional, cell-based
Method in brief: (§3)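 Cells seeded at 5 ×10^4 per dish; compounds freshly dissolved and added to the medium 24 h after plating, at 0.5 μM or 3 μM (3 μM only for one derivative). Cell number by Coulter counting and viability by trypan blue exclusion daily, day 1 to day 8. Growth inhibition of treated vs untreated cells calculated at days 2, 4, 6 and 8. Representative experiments in quintuplicate, SD shown.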

BJ [7] = assay: Antiproliferative activity against human BJ cells expressing SV40 early region EHLT at 0.5 uM after 24 hrs by Coulter counter method; type: functional, cell-based; conditions: TDE = time-dependent effect, in the assay text read “after 2 to 8 days” for “after 24 hrs”; method in brief: as §3
BJ [8] = assay: Antiproliferative activity against human BJ cells expressing TERT at 3 uM after 2 to 8 days by trypan blue assay; type: functional, cell-based; conditions: 0.5 uM, in the assay text read “at 0.5 uM” for “at 3 uM”; method in brief: as §3
BJ [9] = assay: Delocalization of TRF1 protein from […] in human BJ cells expressing SV40 early protein EHLT by chromatin immunoprecipitation assay; type: functional, cell-based; method in brief: as §1
Nucleic Acid = assay: Stabilization of 21-mer human F21T G4-telomeric quadruplex assessed as change in melting temperature at 1 uM by FRET assay; type: nucleic-acid assay
BJ [10] = assay: Cell cycle arrest in human BJ cells expressing TERT assessed as accumulation at G0/G1 stage at 0.5 uM after 48 hrs by propidium iodide staining based flow cytometry (reference value: 80%); type: ADME
BJ [11] = assay: Induction of DNA damage n human BJ cells expressing SV40 early protein EHLT assessed as increase in gamma-H2Ax phosphorylation at 0.5 uM; type: functional; method in brief: as §2
BJ [12] = assay: Growth inhibition of human BJ cells expressing SV40 early region EHLT at 0.5 uM on day 8 by trypan blue assay; type: functional; conditions: 192 h, read-out: GI; method in brief: as §3
[13] = target: Telomerase reverse transcriptase (Homo sapiens, UniProt O14746); assay: Inhibition of human Telomerase activity in cell free system by TRAP assay
Telomerase reverse transcriptase, sequence (O14746 whole entry): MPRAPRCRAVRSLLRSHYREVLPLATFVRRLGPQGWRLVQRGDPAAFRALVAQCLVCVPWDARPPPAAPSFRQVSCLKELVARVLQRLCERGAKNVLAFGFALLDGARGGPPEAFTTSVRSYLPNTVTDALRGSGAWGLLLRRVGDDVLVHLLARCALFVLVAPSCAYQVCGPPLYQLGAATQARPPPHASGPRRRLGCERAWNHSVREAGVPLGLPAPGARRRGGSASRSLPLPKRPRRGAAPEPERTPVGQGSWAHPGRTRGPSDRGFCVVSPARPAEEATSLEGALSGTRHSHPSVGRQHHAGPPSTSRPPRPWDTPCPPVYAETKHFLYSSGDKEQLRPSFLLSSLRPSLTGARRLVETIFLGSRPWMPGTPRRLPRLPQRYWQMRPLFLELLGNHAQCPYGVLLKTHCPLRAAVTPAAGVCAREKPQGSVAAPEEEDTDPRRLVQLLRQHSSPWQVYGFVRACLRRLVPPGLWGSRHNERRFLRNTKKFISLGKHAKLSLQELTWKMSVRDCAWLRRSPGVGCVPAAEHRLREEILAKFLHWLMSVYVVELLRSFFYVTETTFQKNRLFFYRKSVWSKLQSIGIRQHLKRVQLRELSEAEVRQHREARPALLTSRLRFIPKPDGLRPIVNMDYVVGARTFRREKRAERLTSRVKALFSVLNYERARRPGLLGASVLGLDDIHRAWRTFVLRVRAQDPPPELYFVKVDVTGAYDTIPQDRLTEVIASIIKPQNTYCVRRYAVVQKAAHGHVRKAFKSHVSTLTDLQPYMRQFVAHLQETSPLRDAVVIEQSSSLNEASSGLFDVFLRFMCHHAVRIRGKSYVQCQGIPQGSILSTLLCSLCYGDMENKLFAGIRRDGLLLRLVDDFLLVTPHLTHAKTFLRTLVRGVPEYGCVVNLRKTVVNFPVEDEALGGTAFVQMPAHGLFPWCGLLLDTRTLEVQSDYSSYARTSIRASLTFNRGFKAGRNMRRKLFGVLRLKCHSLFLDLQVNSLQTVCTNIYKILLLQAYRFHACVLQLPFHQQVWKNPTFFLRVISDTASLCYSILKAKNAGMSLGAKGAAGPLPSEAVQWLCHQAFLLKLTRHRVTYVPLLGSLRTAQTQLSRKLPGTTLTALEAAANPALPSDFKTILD
Method in brief: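 Cell-free TRAP: protein extract incubated with compound at 1 to 50 μM so telomerase elongates the substrate oligonucleotide. Before PCR, phenol/chloroform/isoamyl-alcohol (50:49:1) extraction removes the ligand and DNA is precipitated overnight at -20 °C. Amplification uses a 36 bp ITAS; products are resolved on 12% PAGE and stained with SYBR Green. Signals are corrected by the no-extract control and normalized to untreated, giving dose-response IC50. Mean of three experiments.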

Activity (BJ [2]): 87.3%
Activity (BJ [4]): 2.2%
Activity (BJ [5]): 1.5%
ΔTm (Nucleic Acid): 23 °C
Activity (BJ [10]): 78.4%
IC50 [13]: 10 µM
SMILES: O=C1c2ccc3c4ccc5c6c(cc(N7CCCCC7)c(c7ccc(c2c37)C(=O)N1CCOCCN1CCCCC1)c64)C(=O)N(CCOCCN1CCCCC1)C5=O
Activity (BJ [1]): Active
Activity (BJ [3]): Active
Activity (BJ [6]): Active
Activity (PC-3): Active
Activity (BJ [7]): tde
Activity (BJ [8]): Non-toxic
Activity (BJ [9]): inactive
Activity (BJ [11]): 50%
inhibition of growth at 0.5 µM (BJ [12]): 50%
